Experimental data published in ChEMBL document CHEMBL5150043, “Discovery of Anthranilic Acid Derivatives as Difluoromethylornithine Adjunct Agents That Inhibit Far Upstream Element Binding Protein 1 (FUBP1) Function” (J Med Chem, 2022).
Calls of active or inactive are those of the source. The calls are words filed in the database; no cut-off is given here.

Key:
[1] = tested on: CHO-K1; assay: Cytotoxicity against chinese hamster CHO-K1 cells assessed as decrease in cell viability measured after 48 hrs by ATPlite assay; type: toxicity, cell-based, Cricetulus griseus; conditions: cho-k1, 48 h
In short: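 CHO-K1 cells dosed alone in 384-well format in parallel with Assays 1 and 2; MTC taken as highest concentration giving ≥90% relative growth versus untreated control; typical error ±10% (n = 3).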

[2] = tested on: CHO-K1; assay: Inhibition of spermidine uptake in chinese hamster CHO-K1 cells assessed as decrease in cell growth by measuring cellular ATP content measured after 48 hrs in presence of DFMO and spermidine by ATPlite assay; conditions: Cricetulus griseus, CHO-K1, 48 h
[3] = Cytotoxicity against human L3.6pl cells assessed as inhibition of cell growth measured after 72 hrs by ATPlite assay; type: toxicity, cell-based
[4] = Inhibition of spermidine uptake chinese hamster CHO-K1 cells assessed as decrease in cell growth by measuring cellular ATP content measured after 48 hrs in presence of DFMO and spermidine by ATPlite assay; type: functional, cell-based; conditions: Cricetulus griseus, CHO-K1, 48 h
[5] = Inhibition of spermidine uptake in human L3.6pl cells assessed as inhibition of cell growth by measuring cellular ATP content at MTC measured after 72 hrs in presence of DFMO and spermidine by ATPlite assay; type: functional
In short: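 L3.6pl cells with DFMO and spermidine over 72 h, compound dosed up to its MTC; ECx = percentage effect at the MTC on scale between DFMO-only (50%) and DFMO + Spd (100%) controls; average of ≥2 experiments in triplicate (n ≥ 6).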

[6] = tested on: L3.6pl; assay: Cytotoxicity against human L3.6pl cells assessed as cell viability measured after 72 hrs by ATPlite assay; type: toxicity, cell-based
In short: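 L3.6pl human pancreatic cancer cells in 96-well format were exposed to compound alone for 72 h. Growth was expressed relative to an untreated control. MTC is the highest concentration with relative growth still >90%. […] Data come from two or more experiments, each run in triplicate (n ≥ 6).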

[7] = tested on: L3.6pl; assay: Inhibition of polyamine uptake in human L3.6pl cells assessed as inhibition of Ant44-induced toxicity by measuring cellular ATP content at MTC measured after 72 hrs in presence of Ant44 by ATPlite assay; type: functional
In short: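 L3.6pl cells, Ant44 challenge over 72 h, compound dosed up to its MTC; ECx = percentage effect at the MTC on scale from Ant44-only (50% growth) to untreated (100%); average of ≥2 experiments in triplicate (n ≥ 6).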

[8] = tested on: L3.6pl; assay: Inhibition of FUBP1/DNA FUSE region interaction in human […] cells assessed as reduction in c-Myc FUSE DNA pull down at 60 uM incubated for 24 hrs by qRT-PCR analysis; type: cell-based
In short: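 ChIP: L3.6pl cells ± compound (60 μM) 24 h; crosslinked FUBP1–DNA immunoprecipitated with FUBP1 antibody, crosslink reversed, FUSE sequence upstream of c-Myc promoter amplified by qPCR; mean fold change ± SEM (n = 2).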

[9] = tested on: L3.6pl; assay: Decrease in intracellular polyamine level in human L3.6pl cells assessed as total polyamine level at 60 uM incubated for 24 hrs by HPLC analysis; type: functional, cell-based
In short: (§1)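 L3.6pl cells incubated 24 h at 37 °C with compound (60 μM) or 0.6% DMSO vehicle; native intracellular polyamines then measured; mean ± SD (n = 3).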

[10] = tested on: L3.6pl; assay: Decrease in intracellular polyamine level in human L3.6pl cells assessed as spermine level at 60 uM incubated for 24 hrs by HPLC analysis; type: functional, cell-based; in short: as §1
[11] = tested on: L3.6pl; assay: Inhibition of FUBP1/DNA FUSE region interaction in human […] cells assessed as increase in p21 mRNA level at 20 to 60 uM incubated for 24 hrs by qRT-PCR analysis; type: cell-based; conditions: dose 20-60 µM
In short: (§2)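 L3.6pl cells treated 24 h with compound or matched DMSO; p21 and c-Myc mRNA by qRT-PCR, normalized to β-actin; log mean ± SD (n = 2).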

[12] = molecular target: T1, Far upstream element-binding protein 1 (Homo sapiens) (UniProt Q96AE4); assay: Binding affinity to recombinant GST tagged FUBP1 KH3-KH4 domain (unknown origin) assessed as decrease in FUBP1-FUSE DNA bound complex using 5'-IRDye700 tagged TGTATATTCCCTCGGG oligonucleotide as substrate at 30 to 60 uM measured for 30 mins by Gel shift assay relative to control; conditions: dose 30-60 µM, DDE = dose-dependent effect
T1 sequence (whole entry): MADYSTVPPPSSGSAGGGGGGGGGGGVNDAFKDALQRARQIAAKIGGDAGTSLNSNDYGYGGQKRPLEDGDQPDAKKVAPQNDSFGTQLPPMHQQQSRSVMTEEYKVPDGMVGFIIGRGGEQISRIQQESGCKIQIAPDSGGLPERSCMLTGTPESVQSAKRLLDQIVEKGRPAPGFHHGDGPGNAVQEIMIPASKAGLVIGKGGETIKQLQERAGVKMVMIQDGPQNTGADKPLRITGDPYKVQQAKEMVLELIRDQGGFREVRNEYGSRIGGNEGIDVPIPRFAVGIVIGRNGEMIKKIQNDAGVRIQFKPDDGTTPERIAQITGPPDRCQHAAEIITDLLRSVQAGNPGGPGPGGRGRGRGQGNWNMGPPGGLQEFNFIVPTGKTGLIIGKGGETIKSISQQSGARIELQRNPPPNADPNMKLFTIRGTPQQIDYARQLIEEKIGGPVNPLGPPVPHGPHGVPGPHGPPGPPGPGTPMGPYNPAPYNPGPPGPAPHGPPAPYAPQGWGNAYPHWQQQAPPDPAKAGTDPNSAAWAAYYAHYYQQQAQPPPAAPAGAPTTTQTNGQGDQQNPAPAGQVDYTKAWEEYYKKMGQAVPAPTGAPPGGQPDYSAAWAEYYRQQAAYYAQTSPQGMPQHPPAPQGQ

[13] = tested on: L3.6pl; assay: Inhibition of FUBP1/DNA FUSE region interaction in human […] cells assessed as decrease in c-myc mRNA level at 20 to 60 uM incubated for 24 hrs by qRT-PCR analysis; type: cell-based; conditions: dose 20-60 µM; in short: as §2
[14] = tested on: L3.6pl; assay: Inhibition of FUBP1/DNA FUSE region interaction in human […] cells assessed as increase in p21 protein level at 20 to 60 uM incubated for 24 hrs by Western blot analysis; type: cell-based; conditions: dose 20-60 µM
In short: (§3)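 Western blot of L3.6pl cells after 24 h compound treatment with matched DMSO loading; c-Myc, p21 and FUBP1 probed, GAPDH as loading control; at least three independent experiments.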

[15] = tested on: L3.6pl; assay: Decrease in intracellular polyamine level in human L3.6pl cells assessed as spermidine level at 60 uM incubated for 24 hrs by HPLC analysis; type: functional, cell-based; in short: as §1
[16] = tested on: L3.6pl; assay: Inhibition of FUBP1/DNA FUSE region interaction in human […] cells assessed as reduction in c-myc protein level at 20 to 60 uM incubated for 24 hrs by Western blot analysis; type: cell-based; conditions: dose 20-60 µM; in short: as §3
[17] = tested on: L3.6pl; assay: Decrease in intracellular polyamine level in human L3.6pl cells assessed as putrescine level at 60 uM incubated for 24 hrs by HPLC analysis; type: functional, cell-based; in short: as §1
[18] = tested on: L3.6pl; assay: Inhibition of polyamine transport system in human L3.6pl cells assessed as reduction in [3H] spermidine uptake preincubated for 24 hrs followed by [3H]-spermidine addition and measured after 15 mins by scintillation counter method; type: cell-based; conditions: time 24.25 hrs
In short: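 L3.6pl cells pretreated 24 h with compound, then 3H-Spd added for 15 min; intracellular 3H-Spd measured; mean ± SD (n = 3).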

[19] = tested on: L3.6pl; assay: Inhibition of polyamine transport system in human L3.6pl cells assessed as reduction in [3H] spermidine uptake preincubated for 72 hrs in presence of DFMO followed by [3H]-spermidine addition and measured after 15 mins by scintillation counter method; type: cell-based; conditions: time 72.25 hrs
In short: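 L3.6pl cells incubated 72 h with DFMO alone or DFMO plus compound, then 3H-Spd added for 15 min; intracellular 3H-Spd measured; mean ± SD (n = 3).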

O=C(Nc1ccc(N2CCN(c3ccccn3)CC2)cc1C(=O)O)c1ccco1
MTC [1]: > 40 µM | EC50 [2]: > 40 µM | IC50 at 72 h [3]: > 50 µM | EC50 [4]: > 40 µM | inhibition (INH) [5]: 31% | MTC [6]: 12 µM | inhibition (INH) [7]: 41%

COc1ccc(C(=O)Nc2ccc(N3CCN(c4ccccc4OC)CC3)cc2C(=O)O)cc1
MTC [1]: > 40 µM | EC50 [2]: 26 µM | IC50 at 72 h [3]: 13.3 µM | EC50 [4]: 9 µM | inhibition (INH) [5]: 8% | MTC [6]: 6 µM | inhibition (INH) [7]: 25%

COc1ccc(C(=O)Nc2ccc(N3CCN(c4cc(Cl)ccc4C)CC3)cc2C(=O)O)cc1
inhibition [8]: Active | Activity [9]: Active | Activity [10]: Active | inhibition [11]: Active | MTC [1]: 13 µM | EC50 [2]: 8 µM | IC50 at 72 h [3]: 16.8 µM | Activity [12]: Dde | inhibition [13]: Active | inhibition ([14]; DDE = dose-dependent effect): Dde | EC50 [4]: > 40 µM | Activity [15]: Active | MTC [6]: 8 µM | inhibition ([16]; DDE = dose-dependent effect): Dde | Activity [17]: Active

NCCCC(N)(C(=O)O)C(F)F (centres undefined)
Activity [15]: Active | Activity [17]: Active

Cc1ccccc1CN1CCN(c2ccc(NC(=O)C(C)(C)C)cc2)CC1
MTC [1]: 2 µM | EC50 [2]: 2 µM | IC50 at 72 h [3]: > 10 µM | inhibition (INH) [5]: 15% | MTC [6]: 10 µM | inhibition (INH) [7]: 15%

CNCCCCNCCCCNCc1cc(CNCCCCNCCCCNC)cc(CNCCCCNCCCCNC)c1
inhibition [18]: Active | inhibition [19]: Active

COc1ccc(-c2cc(C(F)(F)F)n3nc(-c4cccs4)cc3n2)cc1OC
inhibition [14]: Active | inhibition [16]: Active

COc1ccccc1C(=O)Nc1ccc(N2CCN(c3cc(Cl)ccc3C)CC2)cc1C(=O)O
MTC [1]: 19 µM | EC50 [2]: 21 µM | IC50 at 72 h [3]: 29.1 µM | EC50 [4]: 2 µM | MTC [6]: 7 µM

COc1ccccc1C(=O)Nc1ccc(N2CCC(Oc3ccccc3)CC2)cc1C(=O)O
MTC [1]: > 40 µM | EC50 [2]: 19 µM | IC50 at 72 h [3]: 38.6 µM | EC50 [4]: 32 µM | inhibition (INH) [5]: 45% | MTC [6]: 10 µM | inhibition (INH) [7]: 35%

COc1ccc(C(=O)Nc2ccc(N3CCN(c4ccccc4Cl)CC3)cc2C(=O)O)cc1
MTC [1]: 28 µM | EC50 [2]: 27 µM | IC50 at 72 h [3]: 125 µM | inhibition (INH) [5]: 2% | MTC [6]: 90 µM | inhibition (INH) [7]: 27%

COc1ccccc1C(=O)Nc1ccc(CN2CCN(c3ccccn3)CC2)cc1C(=O)O
MTC [1]: > 40 µM | EC50 [2]: > 40 µM | IC50 at 72 h [3]: > 10 µM | EC50 [4]: > 40 µM | MTC [6]: 10 µM

COc1ccccc1C(=O)Nc1ccc(N2CCN(CCCc3ccccc3)CC2)cc1C(=O)O
MTC [1]: > 40 µM | EC50 [2]: > 40 µM | IC50 at 72 h [3]: > 10 µM | EC50 [4]: > 40 µM | MTC [6]: 10 µM
